Results as given in ChEMBL document CHEMBL5352477, “Isoform selectivities of novel 4-hydroxycoumarin imines as inhibitors of myosin II” (Eur J Med Chem, 2023).
pIC50: −log10 of the molar value. Values after ≈ are worked out from the molar mass of the structure shown. Active and inactive are the calls of the source. No cut-off for these calls is given here.

Columns and labels:
[1] = system: COS-7; experiment: Inhibition of Non-muscle myosin IIB in African green monkey COS-7 cells assessed as inhibition of cytokinesis by measuring increase in nuclei to cell ratio (N/C) at 40 uM incubated for 24 hrs by fluorescein-diacetate, Hoechst 33342 and propidium iodide staining based fluorescence microscopy relative to control; conditions: Chlorocebus aethiops
Summary of the method: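 COS-7 cells (4,000/well) preincubated 24 h at 37 °C in 5% CO2, then exposed 24 h to 40 μM compound, final 1% DMSO. Media and 1% DMSO served as negative controls; para-aminoblebbistatin 20 μM and blebbistatin 10 μM as positive controls. Stained 10 min with FDA 6 μM, Hoechst 33342 10 μM and PI 4 μM, then imaged; N/C counted excluding PI-positive nuclei. Triplicate wells, ≥2 experiments, ≥600 cells per well.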

[2] = (§1) Inhibition of full length chicken phosphorylated myosin 2 smooth muscle isoform derived from gizzard ATPase activity assessed as reduction in steady-state rabbit F-actin-activated Mg2+ ATPase activity incubated for 6 to 24 mins in presence of ATPase buffer at 7.0 containing Mgcl2 and ATP by fluorescence-based assay; format: tissue-based, Gallus gallus
[3] = Kinetic solubility of the compound in 2.5% DMSO/PBS at pH 7.4 incubated for 1 hrs by nephelometry; format: physicochemical; conditions: for solubility kinetic at 1 h: 2.5% DMSO/PBS, pH 7.4, read-out: Kinetic_solubility; for Kinetic_solubility: buffer, pH 7.4, 1 h
Summary of the method: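 DMSO stock (20 mM) added to PBS pH 7.4, then serially diluted in quadruplicate at a constant 2.5% DMSO. Plates shaken 2 min, incubated 1 h at 37 °C, shaken 3 min, and turbidity read by nephelometry; average blank subtracted.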

[4] = Inhibition of full length bovine Myosin-2 cardiac muscle isoform from left ventricle ATPase activity assessed as reduction in steady-state rabbit F-actin-activated Mg2+ ATPase activity incubated for 6 to 24 mins in presence of ATPase buffer at 7.0 containing Mgcl2 and ATP by fluorescence-based assay; design: species or system Bos taurus, Heart left ventricle
[5] = system: COS-7; experiment: Cytotoxicity against Green monkey COS-7 cells assessed as reduction in cell viability incubated for 24 hrs by MTT assay; format: toxicity, cell-based; conditions: chlorocebus aethiops, cos-7, 24 h
Summary of the method: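 COS-7 cells seeded at 2.5 × 10^4 per well, grown 24 h at 37 °C in 5% CO2, then treated 24 h with 20, 40, 100 or 200 μM compound in media with 1% DMSO (4 wells each). MTT 1.2 mM in PBS for 2 h in the dark, lysis in 0.1% NP-40/isopropanol with HCl, A564 read; CC50 and CC90 taken as concentrations giving 50% and 90% loss of viability.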

[6] = as §1, with “rabbit” for “chicken phosphorylated”, “skeletal” for “smooth”, “Psoas muscle” for “gizzard”; format: tissue-based, Oryctolagus cuniculus
[7] = Selectivity index, ratio of IC50 for inhibition of full length bovine cardiac muscle myosin II ATPase activity to IC50 for inhibition of full length rabbit skeletal muscle myosin II ATPase activity
[8] = Hydrolytic stability of the compound ATPase assay buffer at pH 7 containing Mgcl2 and ATP assessed as half life by UV-visible spectrophotometry; format: physicochemical
Summary of the method: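 Compound diluted from 20 mM DMSO stock to 8 μM final (2% DMSO) in ATPase buffer: 10 mM MOPS pH 7.0, 50 mM NaCl, 0.1 mM EGTA, 5 mM MgCl2, 2 mM ATP, 1 mM DTT. Kept sealed at 30 °C; UV-vis spectrum (0.5 nm steps, 1 cm quartz) recorded at start and every 24 h against fresh reference solutions.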

SMILES	pIC50 [2]	inhibition [1]	further results
CCOCCC/N=C/c1c(O)c2ccccc2oc1=O	≤ 4.00	inactive	pIC50 [4]: ≤ 4.00; CC10 [5]: 135 µM; CC50 [5]: > 1000 µM; pIC50 [6]: 5.48; Ratio IC50 [7]: > 30
Cc1ccc2c(c1)C(=O)[C@]1(O)CCN(c3ccc(N)cc3)C1=N2	≤ 4.00	–	–
CCCCCC/N=C(\C)c1c(O)c2ccccc2oc1=O	≤ 4.00	inactive	–
C/N=C(\C)C1C(=O)Oc2ccccc2C1=O (configuration not stated)	≤ 4.00	inactive	–
C/C(=N\Cc1ccccc1)c1c(O)c2ccccc2[nH]c1=O	≤ 4.00	inactive	–
CCC(C)/N=C(\C)c1c(O)c2ccccc2oc1=O (configuration not stated)	≤ 4.00	inactive	–
C/C(=N\OCc1ccccc1)c1c(O)c2ccccc2oc1=O	≤ 4.00	inactive	–
C/C(=N\Cc1cccc(C)c1)c1c(O)c2ccccc2oc1=O	≤ 4.00	inactive	–
CCCC/N=C(\C)C1C(=O)Oc2ccccc2C1=O (configuration not stated)	≤ 4.00	inactive	solubility kinetic at 1 h [3]: 607 µM (≈ 157 µg/mL)
CCCC/N=C(\C)c1c(O)c2ccccc2[nH]c1=O	≤ 4.00	inactive	–
C/C(=N\C(C)C)c1c(O)c2ccccc2oc1=O	≤ 4.00	inactive	–
C/C(=N\CCO)c1c(O)c2ccccc2[nH]c1=O	≤ 4.00	inactive	–
Cc1ccc2c(c1)C(=O)[C@]1(O)CCN(c3ccccc3)C1=N2	≤ 4.00	inactive	–
COc1ccc(COCCC/N=C(\C)c2c(O)c3ccccc3oc2=O)cc1	≤ 4.00	inactive	pIC50 [4]: ≤ 4.00; CC10 [5]: 46 µM; CC50 [5]: > 200 µM; pIC50 [6]: 4.30; Kinetic_solubility [3]: 103 µM
COc1cc(/C=C/C(=O)c2c(O)c3ccccc3oc2=O)ccc1O	≤ 4.00	inactive	pIC50 [4]: ≤ 4.00; pIC50 [6]: ≤ 4.00
C/C(=N\CCCOCc1ccc2c(c1)OCO2)c1c(O)c2ccccc2oc1=O	≤ 4.00	inactive	pIC50 [4]: ≤ 4.00; CC10 [5]: 110 µM; CC50 [5]: > 200 µM; pIC50 [6]: 4.54; Kinetic_solubility [3]: 122 µM
COCCC/N=C(\C)c1c(O)c2ccccc2oc1=O	≤ 4.00	inactive	pIC50 [4]: 4.42; CC10 [5]: 339 µM; CC50 [5]: > 1000 µM; pIC50 [6]: 4.96; Ratio IC50 [7]: 3.5

SMILES	pIC50 [2]	inhibition [1]	further results
C/C(=N\Cc1cccnc1)c1c(O)c2ccccc2oc1=O	≤ 4.00	inactive	–
COc1cccc(C/N=C(\C)c2c(O)c3ccccc3oc2=O)c1	≤ 4.00	inactive	pIC50 [4]: 5.36; CC10 [5]: 39 µM; CC50 [5]: > 200 µM; pIC50 [6]: 5.04; Ratio IC50 [7]: 0.5
CCC(C)/N=C(\C)c1c(O)c2ccccc2[nH]c1=O (configuration not stated)	≤ 4.00	inactive	–
C/C(=N\Cc1ccccc1)c1c(O)c2cc([N+](=O)[O-])ccc2oc1=O	≤ 4.00	inactive	–
C/C(=N\Nc1ccccc1)c1c(O)c2ccccc2oc1=O	≤ 4.00	inactive	–
C/C(=N\CC1CCCCC1)c1c(O)c2ccccc2[nH]c1=O	≤ 4.00	inactive	–
C/C(=N\Cc1ccccc1)c1c(O)c2ccccc2n(C)c1=O	≤ 4.00	inactive	–
CCCCC/N=C(\C)c1c(O)c2ccccc2oc1=O	≤ 4.00	inactive	–
C/C(=N\CC(C)C)c1c(O)c2ccccc2[nH]c1=O	≤ 4.00	inactive	–
C/C(=N\C(C)C)c1c(O)c2ccccc2[nH]c1=O	≤ 4.00	inactive	–
O=c1oc2ccccc2c(O)c1/C=N/Cc1ccccc1	≤ 4.00	inactive	pIC50 [4]: ≤ 4.00; t1/2 [8]: 2.5 days; pIC50 [6]: ≤ 4.00
CCOCCC/N=C(\C)c1c(O)c2ccccc2oc1=O	≤ 4.00	inactive	pIC50 [4]: 5.09; CC10 [5]: 53 µM; CC50 [5]: 980 µM; pIC50 [6]: 5.60; Kinetic_solubility [3]: > 1250 µM; Ratio IC50 [7]: 3.2
C/C(=N\CCO)c1c(O)c2ccccc2oc1=O	≤ 4.00	inactive	–
CCC/N=C(\C)c1c(O)c2ccccc2oc1=O	≤ 4.00	inactive	–
CC/N=C(\C)C1C(=O)Oc2ccccc2C1=O (configuration not stated)	≤ 4.00	inactive	–
C/C(=N\Cc1ccccc1C)c1c(O)c2ccccc2oc1=O	≤ 4.00	inactive	–

More lines, main results first:

pIC50 [2]	SMILES	inhibition [1]	further results
≤ 4.00	C/C(=N\Cc1ccncc1)c1c(O)c2ccccc2oc1=O	inactive	solubility kinetic at 1 h [3]: > 400 µM
≤ 4.00	C/C(=N\CCCO)c1c(O)c2ccccc2oc1=O	inactive	–
≤ 4.00	C/C(=N\CC(C)C)c1c(O)c2ccccc2oc1=O	inactive	–
≤ 4.00	CCC/N=C(\C)c1c(O)c2ccccc2[nH]c1=O	inactive	–
≤ 4.00	CC(=N)C1C(=O)Oc2ccccc2C1=O (configuration not stated)	inactive	–
≤ 4.00	COCC/N=C(\C)c1c(O)c2ccccc2oc1=O	inactive	pIC50 [4]: 4.28; CC10 [5]: 286 µM; CC50 [5]: > 200 µM; pIC50 [6]: 4.05; Ratio IC50 [7]: 0.6
≤ 4.00	CCOCC/N=C(\C)c1c(O)c2ccccc2oc1=O	inactive	pIC50 [4]: 4.62; CC10 [5]: 184 µM; CC50 [5]: > 1000 µM; pIC50 [6]: 4.72; Ratio IC50 [7]: 1.3
≤ 4.00	COc1ccc(C/N=C(\C)c2c(O)c3ccccc3oc2=O)cc1	inactive	pIC50 [4]: 5.27; CC10 [5]: 36 µM; CC50 [5]: > 200 µM; pIC50 [6]: 5.80; Ratio IC50 [7]: 3.4
≤ 4.00	C/C(=N\Cc1ccccc1)c1c(O)c2ccccc2oc1=O	inactive	t1/2 [8]: > 6 days
≤ 4.00	C/C(=N\Cc1ccccn1)c1c(O)c2ccccc2oc1=O	inactive	–
≤ 4.00	CCCCN(CCC/N=C(\C)c1c(O)c2ccccc2oc1=O)Cc1cccc(OC)c1	inactive	pIC50 [4]: ≤ 4.00; pIC50 [6]: ≤ 4.00
≤ 4.00	CC/C(=N\Cc1ccccc1)c1c(O)c2ccccc2oc1=O	inactive	–
≤ 4.00	CCCCC/N=C(\C)c1c(O)c2cc([N+](=O)[O-])ccc2oc1=O	inactive	–
≤ 4.00	CCC/C(=N\Cc1ccccc1)c1c(O)c2ccccc2oc1=O	inactive	–
≤ 4.00	COCCOCCOCCC/N=C(\C)c1c(O)c2ccccc2oc1=O	inactive	pIC50 [4]: ≤ 4.00; pIC50 [6]: ≤ 4.00
≤ 4.00	CCCCC/N=C(\C)c1c(O)c2ccccc2[nH]c1=O	inactive	–
≤ 4.00	C/C(=N\Cc1ccc(C)cc1)c1c(O)c2ccccc2oc1=O	inactive	–
